Measurements taken from ChEMBL document CHEMBL4422650, “Design and synthesis of biotinylated cardiac glycosides for probing Nur77 protein inducting pathway” (Bioorg Med Chem Lett, 2019).
Calls of active or inactive are those of the source. The calls are words filed in the database; no cut-off is given here.

Columns and labels:
Homo sapiens = organism: Homo sapiens; assay: Induction of Nur77 expression in human NIH-H460 cells AT 20 nM after 3 hrs by Western blot analysis; format: functional, cell-based
Method in brief: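 NIH-H460 cancer cells were exposed to probes at 20 nM for 3 h. Nur77 protein was detected by western blotting with an anti-Nur77 antibody. DMSO served as the blank, and the underivatized biotin linker hydrazides were the negative controls.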

[1] = Cytotoxicity against human NIH-H460 cells assessed as cell viability at 50 nM after 48 hrs by MTT assay relative to control
[2] = target: Streptavidin (Streptomyces avidinii) (UniProt P22629); assay: Binding affinity to Streptomyces avidinii streptavidin at 1 mM after 2 hrs by HABA dye-based UV-vis spectroscopic analysis
Streptavidin (Streptomyces avidinii), sequence (P22629 whole entry): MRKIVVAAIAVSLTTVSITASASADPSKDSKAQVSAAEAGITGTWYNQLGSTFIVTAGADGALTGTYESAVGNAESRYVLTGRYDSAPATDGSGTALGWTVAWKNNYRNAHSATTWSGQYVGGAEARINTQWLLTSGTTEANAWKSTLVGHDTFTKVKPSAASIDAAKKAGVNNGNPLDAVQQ

C[C@H]1O[C@@H](O[C@H]2CC[C@]3(/C=N/NC(=O)CCCCCNC(=O)CCCC[C@@H]4SC[C@@H]5NC(=O)N[C@@H]54)[C@H]4C[C@@H](O)[C@]5(C)[C@@H](C6=CC(=O)OC6)CC[C@]5(O)[C@@H]4CC[C@]3(O)C2)[C@H](O)[C@H](O)[C@H]1O
Activity (Homo sapiens): Active | viability at 48 h, 0.05 µM [1]: > 90%

C[C@H]1O[C@@H](O[C@H]2CC[C@]3(C=O)[C@H]4C[C@@H](O)[C@]5(C)[C@@H](C6=CC(=O)OC6)CC[C@]5(O)[C@@H]4CC[C@]3(O)C2)[C@H](O)[C@H](O)[C@H]1O
Activity (Homo sapiens): Active

C[C@H]1O[C@@H](O[C@H]2CC[C@]3(/C=N/NC(=O)COCCNC(=O)CCCC[C@@H]4SC[C@@H]5NC(=O)N[C@@H]54)[C@H]4C[C@@H](O)[C@]5(C)[C@@H](C6=CC(=O)OC6)CC[C@]5(O)[C@@H]4CC[C@]3(O)C2)[C@H](O)[C@H](O)[C@H]1O
Activity (Homo sapiens): Active | viability at 48 h, 0.05 µM [1]: > 90%

C[C@H]1O[C@@H](O[C@H]2CC[C@]3(/C=N/NC(=O)CCCC[C@@H]4SC[C@@H]5NC(=O)N[C@@H]54)[C@H]4C[C@@H](O)[C@]5(C)[C@@H](C6=CC(=O)OC6)CC[C@]5(O)[C@@H]4CC[C@]3(O)C2)[C@H](O)[C@H](O)[C@H]1O
viability at 48 h, 0.05 µM [1]: > 90%

C[C@H]1O[C@@H](O[C@H]2CC[C@]3(/C=N/NC(=O)CCCNC(=O)CCCC[C@@H]4SC[C@@H]5NC(=O)N[C@@H]54)[C@H]4C[C@@H](O)[C@]5(C)[C@@H](C6=CC(=O)OC6)CC[C@]5(O)[C@@H]4CC[C@]3(O)C2)[C@H](O)[C@H](O)[C@H]1O
Activity (Homo sapiens): Active | viability at 48 h, 0.05 µM [1]: > 90%

C[C@@H]1O[C@@H](O[C@H]2CC[C@]3(/C=N/NC(=O)CNC(=O)CCCC[C@@H]4SC[C@@H]5NC(=O)N[C@@H]54)[C@H]4C[C@@H](O)[C@]5(C)[C@@H](C6=CC(=O)OC6)CC[C@]5(O)[C@@H]4CC[C@]3(O)C2)[C@H](O)[C@H](O)[C@H]1O
Activity (Homo sapiens): Active | viability at 48 h, 0.05 µM [1]: > 90%

C[C@@H]1O[C@@H](O[C@H]2CC[C@]3(/C=N/NC(=O)CCCNC(=O)CCCC[C@@H]4SC[C@@H]5NC(=O)N[C@@H]54)[C@H]4C[C@@H](O)[C@]5(C)[C@@H](C6=CC(=O)OC6)CC[C@]5(O)[C@@H]4CC[C@]3(O)C2)[C@H](O)[C@H](O)[C@H]1O
Activity (Homo sapiens): Active | viability at 48 h, 0.05 µM [1]: > 90%

C[C@H]1O[C@@H](O[C@H]2CC[C@]3(/C=N/NC(=O)CCCCCCCNC(=O)CCCC[C@@H]4SC[C@@H]5NC(=O)N[C@@H]54)[C@H]4C[C@@H](O)[C@]5(C)[C@@H](C6=CC(=O)OC6)CC[C@]5(O)[C@@H]4CC[C@]3(O)C2)[C@H](O)[C@H](O)[C@H]1O
Activity (Homo sapiens): Active | viability at 48 h, 0.05 µM [1]: > 90% | Activity [2]: Active

C[C@H]1O[C@@H](O[C@H]2CC[C@]3(/C=N/NC(=O)COCCOCCNC(=O)CCCC[C@@H]4SC[C@@H]5NC(=O)N[C@@H]54)[C@H]4C[C@@H](O)[C@]5(C)[C@@H](C6=CC(=O)OC6)CC[C@]5(O)[C@@H]4CC[C@]3(O)C2)[C@H](O)[C@H](O)[C@H]1O
Activity (Homo sapiens): Active | viability at 48 h, 0.05 µM [1]: > 90%

C[C@@H]1O[C@@H](O[C@H]2CC[C@]3(C=O)[C@H]4C[C@@H](O)[C@]5(C)[C@@H](C6=CC(=O)OC6)CC[C@]5(O)[C@@H]4CC[C@]3(O)C2)[C@H](O)[C@H](O)[C@H]1O
Activity (Homo sapiens): Active

C[C@@H]1O[C@@H](O[C@H]2CC[C@]3(/C=N/NC(=O)CCCCCNC(=O)CCCC[C@@H]4SC[C@@H]5NC(=O)N[C@@H]54)[C@H]4C[C@@H](O)[C@]5(C)[C@@H](C6=CC(=O)OC6)CC[C@]5(O)[C@@H]4CC[C@]3(O)C2)[C@H](O)[C@H](O)[C@H]1O
Activity (Homo sapiens): Active | viability at 48 h, 0.05 µM [1]: > 90% | Activity [2]: Active

C[C@@H]1O[C@@H](O[C@H]2CC[C@]3(/C=N/NC(=O)COCCNC(=O)CCCC[C@@H]4SC[C@@H]5NC(=O)N[C@@H]54)[C@H]4C[C@@H](O)[C@]5(C)[C@@H](C6=CC(=O)OC6)CC[C@]5(O)[C@@H]4CC[C@]3(O)C2)[C@H](O)[C@H](O)[C@H]1O
viability at 48 h, 0.05 µM [1]: > 90%

C[C@@H]1O[C@@H](O[C@H]2CC[C@]3(/C=N/NC(=O)CCCC[C@@H]4SC[C@@H]5NC(=O)N[C@@H]54)[C@H]4C[C@@H](O)[C@]5(C)[C@@H](C6=CC(=O)OC6)CC[C@]5(O)[C@@H]4CC[C@]3(O)C2)[C@H](O)[C@H](O)[C@H]1O
Activity (Homo sapiens): Active | viability at 48 h, 0.05 µM [1]: > 90%

C[C@H]1O[C@@H](O[C@H]2CC[C@]3(/C=N/NC(=O)CNC(=O)CCCC[C@@H]4SC[C@@H]5NC(=O)N[C@@H]54)[C@H]4C[C@@H](O)[C@]5(C)[C@@H](C6=CC(=O)OC6)CC[C@]5(O)[C@@H]4CC[C@]3(O)C2)[C@H](O)[C@H](O)[C@H]1O
Activity (Homo sapiens): Active | viability at 48 h, 0.05 µM [1]: > 90%

C[C@@H]1O[C@@H](O[C@H]2CC[C@]3(/C=N/NC(=O)COCCOCCOCCNC(=O)CCCC[C@@H]4SC[C@@H]5NC(=O)N[C@@H]54)[C@H]4C[C@@H](O)[C@]5(C)[C@@H](C6=CC(=O)OC6)CC[C@]5(O)[C@@H]4CC[C@]3(O)C2)[C@H](O)[C@H](O)[C@H]1O
Activity (Homo sapiens): Active | viability at 48 h, 0.05 µM [1]: > 90%

C[C@@H]1O[C@@H](O[C@H]2CC[C@]3(/C=N/NC(=O)COCCOCCNC(=O)CCCC[C@@H]4SC[C@@H]5NC(=O)N[C@@H]54)[C@H]4C[C@@H](O)[C@]5(C)[C@@H](C6=CC(=O)OC6)CC[C@]5(O)[C@@H]4CC[C@]3(O)C2)[C@H](O)[C@H](O)[C@H]1O
Activity (Homo sapiens): Active | viability at 48 h, 0.05 µM [1]: > 90%

C[C@H]1O[C@@H](O[C@H]2CC[C@]3(/C=N/NC(=O)COCCOCCOCCNC(=O)CCCC[C@@H]4SC[C@@H]5NC(=O)N[C@@H]54)[C@H]4C[C@@H](O)[C@]5(C)[C@@H](C6=CC(=O)OC6)CC[C@]5(O)[C@@H]4CC[C@]3(O)C2)[C@H](O)[C@H](O)[C@H]1O
Activity (Homo sapiens): Active | viability at 48 h, 0.05 µM [1]: > 90%

NNC(=O)CCCCCNC(=O)CCCC[C@@H]1SC[C@@H]2NC(=O)N[C@@H]21
viability at 48 h, 0.05 µM [1]: > 90%

C[C@@H]1O[C@@H](O[C@H]2CC[C@]3(/C=N/NC(=O)CCCCCCCNC(=O)CCCC[C@@H]4SC[C@@H]5NC(=O)N[C@@H]54)[C@H]4C[C@@H](O)[C@]5(C)[C@@H](C6=CC(=O)OC6)CC[C@]5(O)[C@@H]4CC[C@]3(O)C2)[C@H](O)[C@H](O)[C@H]1O
Activity (Homo sapiens): Active | viability at 48 h, 0.05 µM [1]: > 90%

NNC(=O)COCCOCCNC(=O)CCCC[C@@H]1SC[C@@H]2NC(=O)N[C@@H]21
viability at 48 h, 0.05 µM [1]: > 90%
